Reference: ChEMBL document CHEMBL1124002, “Antiallergy agents. 1. Substituted 1,8-naphthyridin-2(1H)-ones as inhibitors of SRS-A release” (J Med Chem, 1988)

Columns and labels:
Assay type in all cases: functional
Cavia porcellus [1] = species: Cavia porcellus; test: Percent inhibition of SRS-A release in vitro at a dose of 10 uM in guinea pig
Procedure, shortened: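 Male Hartley guinea pigs were sensitized with ovalbumin (5 mg ip + 5 mg sc on day 1, 5 mg ip on day 4). About 400 mg chopped lung was preincubated with compound for 12 min at 37 °C in Tyrode's with 10 mM cysteine, then challenged with 20 μg/mL ovalbumin (final) for 0.25 h. SRS-A in ethanol-extracted supernatant was bioassayed on mepyramine-treated ileum against a rat SRS-A standard. Results are % inhibition versus vehicle, from 3-4 lungs.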

Cavia porcellus [2] = test: Percent inhibition of bronchospasm in vivo at a dose of 25 mg/kg in guinea pig; conditions: Bronchiole
Procedure, shortened: (§1)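 Guinea pigs were sensitized with ovalbumin and used 3-4 weeks later. They were fasted and anesthetized with dialurethane ip. Compounds were given orally 2 h before challenge. Propranolol 1 mg/kg, indomethacin 5 mg/kg and mepyramine 2 mg/kg were given iv 15 min before a 0.5 min aerosol of 0.5% ovalbumin through the tracheal cannula. The rise in inflation pressure measured bronchoconstriction. Results are % inhibition, 4-5 animals per group.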

Cavia porcellus [3] = test: Percent inhibition of bronchospasm in vivo at a dose of 12.5 mg/kg in guinea pig; conditions: Bronchiole; procedure, shortened: as §1

| Structure (SMILES) | inhibition at 10 µM (Cavia porcellus [1]) | inhibition in vivo at 25 mg/kg (Cavia porcellus [2]) | inhibition in vivo at 12.5 mg/kg (Cavia porcellus [3]) |
| --- | --- | --- | --- |
| CCCCc1c(O)c2cccnc2n(-c2ccccc2C)c1=O | 55% | 9% | – |
| CCCCc1c(O)c2cccnc2n(-c2ccc(F)cc2F)c1=O | 27% | – | – |
| CCCCc1c(OC(C)=O)c2cccnc2n(-c2ccc(S(C)(=O)=O)cc2)c1=O | 26% | – | – |
| CCCCc1c(O)c2ccccc2n(-c2ccncc2)c1=O | 31% | – | – |
| C=CCc1c(O)c2cccnc2n(-c2cccc(C(F)(F)F)c2)c1=O | 50% | 0% | – |
| O=c1c(CC2CCCCC2)c(O)c2cccnc2n1-c1ccccc1 | 30% | – | – |
| CCCCc1c(O)c2nccnc2n(-c2ccccc2)c1=O | 75% | 36% | – |
| CCCCc1c(O)c2cncnc2n(-c2ccccc2)c1=O | 9% | – | – |
| CCCCc1c(OCC)c2cccnc2n(-c2ccccc2)c1=O | 0% | – | – |
| C=CCc1c(OC(C)=O)c2cccnc2n(-c2cccc(C(F)(F)F)c2)c1=O | 65% | – | – |
| CCCCc1c(OC(C)=O)c2cccnc2n(-c2ccc(SC)cc2)c1=O | 38% | – | – |
| C=CCOc1c(CCCC)c(=O)n(-c2ccccc2)c2ncccc12 | 0% | – | – |
| CCCCc1c(O)c2cc(OC)cnc2n(-c2ccccc2)c1=O | 3% | – | – |
| CCCCc1c(OC(C)=O)c2cccnc2n(-c2ccc(OC(C)=O)c(C(=O)O)c2)c1=O | 17% | – | – |
| CCCCc1c(O)c2cc(O)cnc2n(-c2ccccc2)c1=O | 69% | 0% | – |
| C=CCc1c(OC(C)=O)c2cccnc2n(-c2cccc(OC)c2)c1=O | 84% | – | 32% |
| CCCCc1c(O)c2cccnc2n(-c2ccc(C(C)O)cc2)c1=O (stereo not given) | 48% | – | – |
| CCCCc1c(OCCO)c2cccnc2n(-c2ccccc2)c1=O | 86% | 64% | – |
| O=c1cc(O)c2cccnc2n1-c1ccccc1 | 0% | – | – |
| C=CCc1c(O)c2cccnc2n(-c2cccc(OC)c2)c1=O | 56% | 46% | – |
| CCCCc1c(O)nc2ncccc2c1O | 15% | – | – |
| CC(C)=CCc1c(O)c2nccnc2n(-c2ccccc2)c1=O | 69% | 10% | – |

| Structure (SMILES) | inhibition at 10 µM (Cavia porcellus [1]) | inhibition in vivo at 25 mg/kg (Cavia porcellus [2]) | inhibition in vivo at 12.5 mg/kg (Cavia porcellus [3]) |
| --- | --- | --- | --- |
| CCCCc1c(O)c2cccnc2n(-c2c(C)cccc2C)c1=O | 0% | – | – |
| CCCCc1c(O)c2cccnc2n(-c2ccc(C(C)=O)cc2)c1=O | 37% | – | – |
| CC(=O)Oc1c(CCC2CCCCN2C)c(=O)n(-c2ccccc2)c2ncccc12 (stereo not given) | 19% | – | – |
| O=c1c(C2CCCCC2)c(O)c2cccnc2n1-c1ccccc1 | 66% | 45% | – |
| CCCCc1c(O)c2cc3ccccc3nc2n(-c2ccccc2)c1=O | 0% | – | – |
| CC(=O)CCc1c(O)c2cccnc2n(-c2ccccc2)c1=O | 36% | – | – |
| CCCCc1c(O)c2cc3c(nc2n(-c2ccccc2)c1=O)CCCC3 | 38% | – | – |
| CCCCc1c(O)c2ccc(C)nc2n(-c2ccccc2)c1=O | 21% | – | – |
| CCCCc1c(O)c2cc(Br)cnc2n(-c2ccccc2)c1=O | 73% | 5% | – |
| CCCCc1c(O)c2cnccc2n(-c2ccccc2)c1=O | 0% | – | – |
| CCCCc1c(OCCN(C)C)c2cccnc2n(-c2ccccc2)c1=O | 0% | 84% | 13% |
| C=CCCCCCCCc1c(OC(C)=O)c2cccnc2n(-c2ccccc2)c1=O | 15% | – | – |
| CCCCc1c(OCCCN(C)C)c2cccnc2n(-c2ccccc2)c1=O | 0% | 13% | – |
| CCCCc1c(O)c2cccnc2n(Cc2ccccc2)c1=O | 0% | – | – |
| CCCCc1c(O)c2cccnc2n(-c2ccc(O)cc2)c1=O | 44% | – | – |
| O=c1c(CCc2ccccn2)c(O)c2cccnc2n1-c1ccccc1 | 58% | – | 5% |
| CC(O)CCc1c(O)c2cccnc2n(-c2ccccc2)c1=O (stereo not given) | 53% | 32% | – |
| CCCCc1c(O)c2cccnc2n(-c2ccc(OC)cc2)c1=O | 87% | 51% | – |
| CCCCc1c(O)c2cccnc2n(-c2ccc3c(c2)CCC3)c1=O | 55% | 1% | – |
| CCCCc1c(O)c2cccnc2n(-c2ccc(O)c(C(=O)OCC)c2)c1=O | 65% | – | 0% |
| CCCCc1c(O)c2cccnc2n(-c2cccc(Cl)c2C)c1=O | 5% | – | – |
| CCCCc1c(O)c2cccnc2n(-c2ccc(OCc3ccccc3)cc2)c1=O | 50% | 0% | – |

| Structure (SMILES) | inhibition at 10 µM (Cavia porcellus [1]) | inhibition in vivo at 25 mg/kg (Cavia porcellus [2]) | inhibition in vivo at 12.5 mg/kg (Cavia porcellus [3]) |
| --- | --- | --- | --- |
| Cc1c(O)c2cccnc2n(-c2ccccc2)c1=O | 52% | 33% | – |
| CC(C)=CCc1c(O)c2cccnc2n(-c2ccccc2)c1=O | 45% | – | – |
| CCCCc1c(OCCOCC)c2cccnc2n(-c2ccccc2)c1=O | 0% | – | – |
| C=CCc1c(O)c2cccnc2n(-c2ccc(OC)cc2)c1=O | 3% | – | – |
| CCCCc1c(O)c2c(n(-c3ccccc3)c1=O)NCCC2 | 51% | 17% | – |
| C#CCOc1c(CC#C)c(=O)n(-c2ccccc2)c2ncccc12 | 62% | – | 0% |
| CCCCc1c(O)c2cccnc2n(-c2ccc(Oc3ccccc3)cc2)c1=O | 54% | 0% | – |
| CCCCc1c(OC(C)=O)c2cccnc2n(-c2ccc([S+](C)[O-])cc2)c1=O (stereo not given) | 11% | – | – |
| CCCCc1c(OC(C)=O)c2cccnc2n(-c2cccc(S(C)(=O)=O)c2)c1=O | 20% | – | – |
| CCCCc1c(OCC(O)CO)c2cccnc2n(-c2ccccc2)c1=O (stereo not given) | 0% | – | – |
| CCCCc1c(OC(C)=O)c2cccnc2n(-c2cccc(SC)c2)c1=O | 57% | 27% | – |
| O=c1c(CCCCc2ccccc2)c(O)c2cccnc2n1-c1ccccc1 | 9% | – | – |
| CCCCc1c(O)c2cccnc2n(-c2ccc(OC)c(OC)c2)c1=O | 57% | 0% | – |
| CCc1c(O)c2cccnc2n(-c2ccccc2)c1=O | 74% | – | 44% |
| CCCCc1c(O)c2cccnc2n(-c2cccnc2)c1=O | 33% | – | – |
| CCCCc1c(O)c2cc3c(nc2n(-c2ccccc2)c1=O)CCC3 | 22% | – | – |
| CCCCc1c(OC(C)=O)c2cccnc2n(-c2ccc(OC)cc2)c1=O | 64% | 32% | – |
| CCCCCCn1c(=O)c(CCCC)c(O)c2cccnc21 | 63% | 15% | – |
| CCCCc1c(O)c2cccnc2n(-c2ccccc2SC)c1=O | 32% | – | – |
| CCCCc1c(O)c2cccnc2n(CCN(C)C)c1=O | 0% | – | – |
| CCCCc1c(O)c2ncccc2n(-c2ccccc2)c1=O | 43% | – | – |
| CCCCCCCCc1c(O)c2cccnc2n(-c2ccccc2)c1=O | 51% | 0% | – |

| Structure (SMILES) | inhibition at 10 µM (Cavia porcellus [1]) | inhibition in vivo at 25 mg/kg (Cavia porcellus [2]) | inhibition in vivo at 12.5 mg/kg (Cavia porcellus [3]) |
| --- | --- | --- | --- |
| CC1(CCc2c(O)c3cccnc3n(-c3ccccc3)c2=O)OCCO1 | 52% | 0% | – |
| CCCCCc1c(O)c2cccnc2n(-c2ccccc2)c1=O | 49% | 42% | – |
| CCCCc1c(O)c2cccnc2n(-c2cccc(SC)c2)c1=O | 62% | 55% | – |
| C=CCc1c(OC(C)=O)c2cccnc2n(-c2ccc(OC)cc2)c1=O | 52% | 42% | – |
| CCCCc1c(O)c2ccncc2n(-c2ccccc2)c1=O | 0% | – | – |
| CCCCc1c(OCCCO)c2cccnc2n(-c2ccccc2)c1=O | 7% | – | – |
| O=c1c(-c2ccccc2)c(O)c2cccnc2n1-c1ccccc1 | 48% | – | – |
| C=CCc1c(OC(C)=O)c2cc(OC)cnc2n(-c2ccccc2)c1=O | 0% | – | – |
| C#CCOc1c(CCCC)c(=O)n(-c2ccccc2)c2ncccc12 | 0% | – | – |
| CCCCc1c(OCC2COC(C)(C)O2)c2cccnc2n(-c2ccccc2)c1=O (stereo not given) | 0% | – | – |
| CCCCc1c(OC(C)=O)c2cccnc2n(-c2cccc([S+](C)[O-])c2)c1=O (stereo not given) | 28% | – | – |
| CCCCc1c(O)c2cccnc2n(-c2cc(OC)c(OC)c(OC)c2)c1=O | 22% | – | – |
| CCCCc1c(O)c2cccnc2n(-c2ccc(F)cc2)c1=O | 95% | – | 0% |
| CCCCc1ccc(-n2c(=O)c(CCCC)c(O)c3cccnc32)cc1 | 50% | 13% | – |
| CCCCOc1ccc(-n2c(=O)c(CCCC)c(O)c3cccnc32)cc1 | 17% | – | – |
| CCCCc1c(=O)c2cccnc2n2c1oc1ccccc12 | 14% | – | – |
| CCCCc1c(O)c2cccnc2n(-c2ccc(O)c(C(=O)O)c2)c1=O | 0% | – | – |
| O=c1c(-c2ccccn2)c(O)c2cccnc2n1-c1ccccc1 | 84% | – | 42% |
| C=CCc1c(OC(C)=O)c2cccnc2n(-c2ccccc2OC)c1=O | 35% | – | – |
| CCCCc1c(OC(C)=O)c2cccnc2n(-c2ccc(F)cc2)c1=O | 77% | – | 34% |
| CCCCc1c(O)c2cccnc2n(-c2ccc(SC)cc2)c1=O | 86% | 8% | – |
